Source: PubChem
This is a sample that favours compounds with a hit; in the whole collection about 3.5% have one here.
MEKK3 PB1 HTS = modulators of MEKK3-MEK5 PB1 binding, primary screen, biochemical, wildtype MEKK3, multiplex bead flow cytometry, Alexa488-MEK5; AID 1529, 2009; bead-based flow cytometry, Alexa488-MEK5 binding to MEKK3; actives lie on both sides; 0 = blocked by unlabeled MEK5, 100 = vehicle; Mitogen-activated protein kinase kinase kinase 3 (Homo sapiens), Q99759; 290,000 tested, 1.4% active; binding response (% of control), % at 10 µM;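 active = binding response more than 3 SD above or below the average of its plate-row segment, actives on both sides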;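 also: Alexa488 bead fluorescence after subtracting the streptavidin-only scavenger bead signal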
MEKK2wt PB1 HTS = modulators of MEK5 binding to wildtype MEKK2, primary screen, biochemical, multiplex bead flow cytometry, Alexa488-MEK5; Mitogen-activated protein kinase kinase kinase 2 (Homo sapiens), Q9Y2U5; Alexa488-MEK5 binding to MEKK2 WT; actives lie on both sides; binding response (% of control), % at 10 µM; 290,000 tested, 1.1% active; in the data active = binding response below about 67% or above about 130%
MEKK2mut PB1 HTS = MEK5 binding signal on mutant MEKK2 PB1, primary screen, biochemical, multiplex bead flow cytometry, Alexa488-MEK5 | 290,000 tested, 0.35% active | AID 1530, 2009 | percent response, % at 10 µM | Alexa488-MEK5 binding to MEKK2 mutant; in the data active = percent response above about 24%, passing the limit was not always enough
WT yeast gro inh = growth inhibition of WT strain, primary screen, mitochondrial fusion inhibitor project, WT and mutant strains, chemical genetic; mitochondrial fusion phenotypic screen; inhibition, % at 10 µM; 190,000 tested, 2.1% active; in the data active = inhibition above about 58%; tested in S. cerevisiae
ABCG2 block = ABCG2 efflux pump inhibitors, primary screen, multiplex with ABCB1, IgMXP3 cells, flow cytometry | inhibition, % at 6.6 µM | JC-1 efflux | Broad substrate specificity ATP-binding cassette transporter ABCG2 (Homo sapiens), Q9UNQ0 | 190,000 tested, 0.1% active;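 active = inhibition above 80%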;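 also: 0% = DMSO and 100% = nicardipine control wells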
Target sequence (Q9UNQ0 whole entry, looked up): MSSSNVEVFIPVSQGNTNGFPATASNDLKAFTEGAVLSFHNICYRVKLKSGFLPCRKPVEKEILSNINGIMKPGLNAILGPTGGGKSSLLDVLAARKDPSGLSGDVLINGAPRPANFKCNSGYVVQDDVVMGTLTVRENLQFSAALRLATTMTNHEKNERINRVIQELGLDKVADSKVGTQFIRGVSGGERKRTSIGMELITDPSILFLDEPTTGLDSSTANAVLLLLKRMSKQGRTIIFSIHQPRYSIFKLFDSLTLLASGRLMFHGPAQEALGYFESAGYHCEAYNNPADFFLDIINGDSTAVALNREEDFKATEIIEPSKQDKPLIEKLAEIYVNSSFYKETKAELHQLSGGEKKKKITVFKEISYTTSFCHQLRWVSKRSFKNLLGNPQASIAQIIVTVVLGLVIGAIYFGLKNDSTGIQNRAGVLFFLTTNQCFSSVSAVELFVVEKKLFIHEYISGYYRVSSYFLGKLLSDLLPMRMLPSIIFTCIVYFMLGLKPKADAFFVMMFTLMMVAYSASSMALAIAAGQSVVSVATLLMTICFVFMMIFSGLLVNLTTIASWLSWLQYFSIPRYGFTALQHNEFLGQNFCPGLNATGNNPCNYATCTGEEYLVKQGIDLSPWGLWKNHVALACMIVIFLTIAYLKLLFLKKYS
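material = IgMXP3 (ABCG2) plus far-red-tagged CCRF-Adr (ABCB1) cells | amount = 3 million cells/mL, equal mix of both lines | also added = JC-1 transporter substrate | dosing = one concentration, 6.6 µM final | schedule = 10 min at 25 °C | measured by = flow cytometric JC-1 green MFI at 530 nm | read-out basis = percent efflux inhibition, scaled nicardipine 100% to DMSO 0%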
ABCB1 block = ABCB1 efflux pump inhibitors, primary screen, cell-based, multiplex, flow cytometry, ABCG2 counter-screen; inhibition, % at 6.6 µM; 190,000 tested, 0.067% active; ATP-dependent translocase ABCB1 (Homo sapiens), P08183; CCRF-Adr cells, JC-1 efflux; AID 1326, 2008; in the data active = inhibition above about 40%;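 also: 0% = vehicle and 100% = reference inhibitor; higher value means more JC-1 retained so stronger ABCB1 efflux block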
MEKK2wt confirm = modulators of MEK5 binding to wildtype MEKK2, confirmation, biochemical, single concentration, multiplex bead flow cytometry | Alexa488-MEK5 binding to MEKK2 WT; actives lie on both sides | 5,900 tested, 2.4% active | binding response (% of control), % at 10 µM | shares compounds with MEKK3 PB1 HTS; in the data active = binding response below about 16% or above about 210%; inactive = in between
MEKK2mut confirm = mutant MEKK2 PB1-MEK5 binding signal retest – biochemical, single concentration, multiplex bead flow cytometry, confirmation. 5,900 tested, 2% active. shares compounds with MEKK3 PB1 HTS. percent response, % at 10 µM. Alexa488-MEK5 binding to MEKK2 mutant; in the data active = percent response mostly above about 71%, no sharp cut-off; inactive = mostly below about 38%;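 also: higher means compound restores mutant binding toward wildtype level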
MEKK3-MEK5 inh = MEKK3 wild-type PB1 binding to MEK5, inhibitors, confirmation, biochemical, bead multiplex flow cytometry, single concentration, wildtype | shares compounds with MEKK3 PB1 HTS | Alexa488-MEK5 binding to MEKK3; active compounds read low | binding response (% of control), % at 10 µM | 5,900 tested, 1.8% active | AID 1894, 2009;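 active = binding response below 72% of control, or above a set upper limit, though filed actives all read lower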;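 also: 100% = DMSO only wells and 0% = binding blocked by excess unlabeled MEK5; lower values mean stronger disruption of MEK5 binding to MEKK3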
An asterisk follows results filed as active; . = no result shown; [ ] = remark or other dose.

SMILES | MEKK3 PB1 HTS | MEKK2wt PB1 HTS | MEKK2mut PB1 HTS | WT yeast gro inh | ABCG2 block | ABCB1 block | MEKK2wt confirm | MEKK2mut confirm | MEKK3-MEK5 inh
CC(=O)Oc1ccc(C(=O)Cc2ccc3ccccc3n2)c(O)c1C | 135.0* | 105.0 | 7.0 | 7.0 | 0.7 | 0.1 | 110.0 | 3.0 | 108.0
CN1CCc2c(sc3c2C(=O)NC(c2ccc(-c4cccc(Cl)c4)o2)N3)C1 (stereo not drawn) | 82.0 | 170.0* | 42.0 | 13.4 | -1.0 | -0.1 | 127.0 | 48.0 | 104.0
COc1cc(CN2CCNC(=O)C2CC(=O)N(C)Cc2ncc[nH]2)cc(OC)c1 (stereo not drawn) | 101.0 | 87.0 | -9.0 | 1.5 | 0.0 | 0.1 | . | . | .
C/C(=N\NC(=S)NCCc1ccccc1)c1cccc(Br)c1 | 97.0 | 98.0 | -3.0 | 26.9 | 8.8 | -0.2 | . | . | .
O=C1NC(=S)S/C1=C/c1ccc(OC(=O)c2ccco2)cc1 | 101.0 | 103.0 | 2.0 | . | . | . | . | . | .
c1coc(CNc2nc(N3CCCCC3)nc3ccccc23)c1 | 101.0 | 120.0 | 14.0 | -5.5 | 0.3 | 0.2 | . | . | .
COc1cc2c(cc1OC)C(COc1cc(C)cc(C)c1)N(C(C)=O)CC2 (stereo not drawn) | 101.0 | 102.0 | 2.0 | . | . | . | . | . | .
CCNc1ccc(C(=O)N/N=C/c2c(C)nn(-c3ccccc3)c2N2CCCC2)cc1[N+](=O)[O-] | 138.0* | 107.0 | 1.0 | 4.4 | 5.5 | 1.0 | 101.0 | 0.0 | 102.0
COc1ccccc1NC(=O)C(NC(=O)OC(C)(C)C)C(C)OCc1ccccc1 (stereo not drawn) | 104.0 | 109.0 | 6.0 | 10.7 | 8.1 | 1.4 | . | . | .
O=c1[nH]ncn2cccc12 | 78.0*[inhibitor] | 92.0 | -5.0 | -7.7 | 0.3 | 0.1 | 99.0 | 10.0 | 105.0
Cc1cc(C(F)F)nn1CC(=O)Nc1cc([N+](=O)[O-])ccc1F | 97.0 | 96.0 | -1.0 | 4.3 | -0.3 | -0.1 | . | . | .
CCCOc1ccc(C2=NNC(c3cccs3)=Nc3ccc(OC)cc32)cc1 | 141.0* | 87.0 | 6.0 | 40.0 | 1.4 | 0.4 | 101.0 | 1.0 | 107.0
CCCCCCCCCn1c2c(c(=N)c3c1CCC3)CCCC2 | 110.0 | 177.0* | 45.0 | 80.0 | 0.4 | 0.2 | 134.0 | 16.0 | 102.0
CC(=O)Nc1nc(S(=O)(=O)c2ccc(C)cc2)c(Cl)s1 | 106.0 | 104.0 | 3.0 | -31.4 | 21.1 | 0.2 | . | . | .
CCCCc1ccc(NC(=S)N2CCN(c3ccccn3)CC2)cc1 | 102.0 | 108.0 | 6.0 | . | . | . | . | . | .
CN(C)CC(C)(C)CNC(=S)NCc1ccc2c(c1)OCO2 | 128.0* | 104.0 | 3.0 | 4.8 | -2.0 | -0.2 | 99.0 | 3.0 | 106.0
CCOCc1c(C(=O)OCC(=O)/C(C#N)=C(\C)N)oc2ccccc12 | 123.0 | 114.0 | 3.0 | -7.1 | 4.7 | 0.2 | . | . | .
Cc1nc2ccc(C(=O)N3CCN(Cc4ccccc4)CC3)cc2[nH]1 | 98.0 | 96.0 | -2.0 | . | . | . | . | . | .
COc1ccc(OC)c(CNn2c(-c3cccc(C)c3)nc3ccccc3c2=O)c1 | 1.0*[inhibitor] | 0.0*[inhibitor] | -21.0 | 16.5 | 9.1 | 1.3 | 106.0 | 3.0 | 106.0
COc1ccc(N2C(=O)/C(=C/c3ccc([N+](=O)[O-])cc3)N=C2C)c(OC)c1 | 105.0 | 91.0 | 6.0 | 5.7 | 13.2 | 2.3 | . | . | .
CN1CCN(c2nc(-c3ccccc3)ncc2S(=O)(=O)c2ccccc2)CC1 | 101.0 | 105.0 | 2.0 | -8.2 | 6.9 | 5.0 | . | . | .
CSc1nc(N(C)CCO)c2sc3nc(-c4ccco4)c4c(c3c2n1)CCC4 | 97.0 | 97.0 | -1.0 | -1.1 | 12.1 | 0.4 | . | . | .
COc1ccc(Nc2nc(C(=O)NCCCN3CCOCC3)cs2)cc1 | 99.0 | 105.0 | 0.0 | -14.0 | 3.9 | 0.6 | . | . | .
CCN1CCN(C(c2ccc(C(F)(F)F)cc2)c2ccc3cccnc3c2O)CC1 (stereo not drawn) | 115.0 | 164.0* | 40.0* | . | . | . | 166.0 | 40.0 | 106.0
CCCC(C(=O)Nc1nccs1)c1ccccc1 (stereo not drawn) | 101.0 | 100.0 | 2.0 | 16.9 | 2.4 | 0.4 | . | . | .
SMILES | MEKK3 PB1 HTS | MEKK2wt PB1 HTS | MEKK2mut PB1 HTS | WT yeast gro inh | ABCG2 block | ABCB1 block | MEKK2wt confirm | MEKK2mut confirm | MEKK3-MEK5 inh
O=C(NNC(=S)Nc1cccc(C(F)(F)F)c1)c1cccc(Cl)c1 | 100.0 | 99.0 | -1.0 | 37.0 | 0.4 | 0.1 | . | . | .
COc1ccc(-n2nc3c(N)n[nH]c3cc2=O)cc1 | 67.0*[inhibitor] | 71.0 | -15.0 | 2.8 | -0.2 | 0.0 | 70.0 | -6.0 | 68.0*
Cc1ccc(NC(=O)c2snc3ccc(Cl)cc23)cc1C | 131.0* | 102.0 | -1.0 | 1.1 | 4.0 | 0.1 | 100.0 | -3.0 | 98.0
CCCN1C(=O)SC(CC(=O)Nc2ccc(Br)cc2)C1=O (stereo not drawn) | 2.0*[inhibitor] | 3.0*[inhibitor] | -24.0 | 14.7 | 7.8 | 0.4 | 100.0 | -4.0 | 101.0
CC(=O)OCC1=C(C(=O)O)N2C(=O)C(NC(=O)c3ccc(F)cc3)C2SC1 (stereo not drawn) | 139.0* | 120.0 | 1.0 | -8.5 | -0.3 | 0.0 | 107.0 | 5.0 | 108.0
COc1ccc(C(=O)CCN2CCc3cc(OC)c(OC)cc3C2)cc1 | 1.0*[inhibitor] | 1.0*[inhibitor] | -47.0 | -13.5 | 0.4 | 1.0 | 110.0 | -1.0 | 100.0
N=c1n(CCN2CCCCC2)c2ccccc2n1CC(O)c1ccc(Cl)c(Cl)c1 (stereo not drawn) | 110.0 | 142.0* | 14.0 | -11.0 | 2.5 | 0.0 | 153.0 | 18.0 | 103.0
O=C(COC(=O)c1ccccn1)c1cccc(Br)c1 | 99.0 | 104.0 | 2.0 | . | . | . | . | . | .
CCCc1cc(=O)[nH]c(SCc2cc(C(=O)OC)c(C)o2)n1 | 2.0*[inhibitor] | 3.0*[inhibitor] | -16.0 | 19.7 | 3.3 | 0.4 | 99.0 | -2.0 | 101.0
O=C(CSc1nc2ccccc2c(=O)n1-c1ccccc1)N/N=C/C=C/c1ccccc1[N+](=O)[O-] | 100.0 | 98.0 | 0.0 | 4.8 | 0.5 | 0.1 | . | . | .
Cc1ccc(NC(=O)CCn2nc(C)cc2C)cc1 | 142.0* | 139.0* | 10.0 | -2.6 | 3.7 | 0.3 | 101.0 | 1.0 | 100.0
COc1ccc(Nc2cc(C)nc3ccccc23)cc1 | 103.0 | 109.0 | 13.0 | -7.9 | 5.4 | 0.0 | . | . | .
